From PMC7932028 (European journal of medicinal chemistry, 2020)
Values after ≈ are worked out from the molar mass of the structure shown.

The compounds below were run on S. aureus strain 29213 (assay: Whole cell growth inhibition). Conditions: Staphylococcus aureus, 29213, 18 h, read-out: MIC (whole cell growth inhibition).
Assay type: cell-based
Method in brief: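 Racemic test compounds were assayed against CLSI-standardized S. aureus cultures. Growth was scored by turbidity at 600 nm and by visual inspection. The MIC was taken as the lowest concentration with no growth after 18 h incubation. There were n = 2 independent assays, each with duplicate technical replicates, and values are given with SEM.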

SMILES	MIC
CCCC1c2cc(C)c(C)cc2C=NN1C(=O)/C=C/c1cc(Cc2cnc(N)nc2N)cc(OC)c1OC (racemic) [13b, (±)-(E)-3-(5-((2,4-Diaminopyrimidin-5-yl)methyl)-2,3-dimethoxyphenyl)-1-(6,7-dimethyl-1-propylphthalazin-2(1H)-yl) prop-2-en-1-one]	0.5 to 1 µg/mL (≈ 0.972 to 1.94 µM)
CCCC1c2ccccc2C=NN1C(=O)/C=C/c1cc(Cc2cnc(N)nc2N)cc(OC)c1OC (stereo not drawn) [11a]	0.0625 to 0.25 µg/mL (≈ 0.128 to 0.514 µM)
COc1cc(Cc2cnc(N)nc2N)cc(/C=C/C(=O)N2N=Cc3ccccc3C2c2ccc(C)cc2)c1OC (stereo not drawn) [11j]	0.046 to 0.187 µg/mL (≈ 0.086 to 0.35 µM)
